≈ marks a conversion by molar mass, not a printed value.
Experiments:
[1] = test system: Staphylococcus aureus; test: In vitro minimum inhibitory concentration against coagulase negative Staphylococcus aureus methicillin resistant (CNSMR); assay type: functional
[2] = test system: Staphylococcus aureus; test: In vitro minimum inhibitory concentration against Staphylococcus aureus MRQR; assay type: functional
[3] = test system: Staphylococcus aureus; test: In vitro minimum inhibitory concentration against Staphylococcus aureus Oxford; assay type: functional; settings: Staphylococcus aureus; read-out: MIC
[4] = test system: Streptococcus pyogenes; test: In vitro minimum inhibitory concentration against Streptococcus pyogenes penicillin sensitive; assay type: functional
How it was run: (§1)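 Agar dilution per NCCLS protocol with doubling dilutions from 128 to 0.008 mg/L, incubated at 37 °C. Strains came from an in-house culture collection. MIC reported in mg/L.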

[5] = test system: Mus musculus; test: In vivo antibacterial activity against Staphylococcus aureus after intravenous administration (5 mg/kg) in mice using (MTT) mouse thigh test
[6] = test system: Mus musculus; test: In vivo antibacterial activity against Staphylococcus aureus after intravenous administration (10 mg/kg) in mice using (MTT) mouse thigh test
[7] = test system: Enterococcus faecalis; test: In vitro minimum inhibitory concentration against Enterococcus faecalis; assay type: functional; how it was run: as §1
[8] = In vivo antibacterial activity against Staphylococcus aureus after intravenous administration (5 mg/kg) in mice using (MTT) mouse thigh test
[9] = test system: Staphylococcus aureus; test: In vivo antibacterial activity against Staphylococcus aureus after intravenous administration (10 mg/kg) in mice using (MTT) mouse thigh test

| SMILES | MIC [1] [µg/mL] | MIC [2] [µg/mL] | MIC [3] [µg/mL] | MIC [4] [µg/mL] | Activity [5] | Activity [6] | MIC [7] [µg/mL] | Activity [8] | Activity [9] |
| --- | --- | --- | --- | --- | --- | --- | --- | --- | --- |
| CC(=O)NC[C@H]1CN(c2ccc(N3CCOCC3)c(F)c2)C(=O)O1 [LINEZOLID] | 0.5 (≈ 1.48 µM) | 1 (≈ 2.96 µM) | 0.5 (≈ 1.48 µM) | 1 (≈ 2.96 µM) | 0.05 | 1.4 | – | – | – |
| O=C([C@@H](O)CO)N1CC=C(c2c(F)cc(N3C[C@H](COc4ccon4)OC3=O)cc2F)CC1 [POSIZOLID] | 0.5 (≈ 1.07 µM) | 0.5 (≈ 1.07 µM) | 0.25 (≈ 0.537 µM) | 0.25 (≈ 0.537 µM) | – | – | 0.5 (≈ 1.07 µM) | 0.7 | 0.98 |
| O=C(OC[C@@H](O)CO)N1CC=C(c2ccc(N3C[C@H](COc4ccon4)OC3=O)cc2F)CC1 | 0.5 (≈ 1.05 µM) | 0.5 (≈ 1.05 µM) | 0.25 (≈ 0.524 µM) | 0.5 (≈ 1.05 µM) | – | – | 1 (≈ 2.09 µM) | 0.27 | 0.48 |
| O=C1O[C@@H](COc2ccccn2)CN1c1ccc(C2=CCOCC2)c(F)c1 | 1 (≈ 2.7 µM) | 1 (≈ 2.7 µM) | 0.5 (≈ 1.35 µM) | 2 (≈ 5.4 µM) | – | – | 2 (≈ 5.4 µM) | 0 | 0.15 |
| CC(=O)NC[C@H]1CN(c2ccc(C3=CCOCC3)c(F)c2)C(=O)O1 | 0.13 (≈ 0.389 µM) | 0.25 (≈ 0.748 µM) | 0.13 (≈ 0.389 µM) | 0.13 (≈ 0.389 µM) | – | – | 0.13 (≈ 0.389 µM) | 0.6 | 1.34 |
| O=C1O[C@@H](COc2cnsn2)CN1c1ccc(C2=CCOCC2)c(F)c1 | 0.25 (≈ 0.662 µM) | 0.25 (≈ 0.662 µM) | 0.25 (≈ 0.662 µM) | 0.25 (≈ 0.662 µM) | – | – | 0.5 (≈ 1.32 µM) | 0.11 | 0.45 |
| C[C@H](O)C(=O)N1CC=C(c2ccc(N3C[C@H](COc4cnsn4)OC3=O)cc2F)CC1 | 0.5 (≈ 1.11 µM) | 0.5 (≈ 1.11 µM) | 0.25 (≈ 0.557 µM) | 1 (≈ 2.23 µM) | – | – | 1 (≈ 2.23 µM) | 0.43 | 1.14 |
| O=C1O[C@@H](COc2ccncn2)CN1c1ccc(C2=CCOCC2)c(F)c1 | 2 (≈ 5.39 µM) | 2 (≈ 5.39 µM) | 1 (≈ 2.69 µM) | 4 (≈ 10.8 µM) | – | – | 4 (≈ 10.8 µM) | 0.23 | 0.34 |
